Here are results for three compounds from ChEMBL document CHEMBL1131831, “A rapid method to identify exo-protease inhibitors” (Bioorg Med Chem Lett, 1999).

Data set [1] addresses T1, Chymotrypsin-like elastase family member 2A (Sus scrofa) (UniProt P08419).
T1 sequence (whole entry): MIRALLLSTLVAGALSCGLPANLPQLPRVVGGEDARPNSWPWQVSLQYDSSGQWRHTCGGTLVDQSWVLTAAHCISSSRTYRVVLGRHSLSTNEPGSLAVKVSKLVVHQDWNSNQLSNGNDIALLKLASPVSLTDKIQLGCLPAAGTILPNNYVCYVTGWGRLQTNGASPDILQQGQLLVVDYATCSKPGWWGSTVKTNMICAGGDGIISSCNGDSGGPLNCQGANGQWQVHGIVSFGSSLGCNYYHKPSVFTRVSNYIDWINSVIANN
The experiment in a line: Proteolysis rate constant (Kcat), when mixed with elastase enzyme for the conversion of water-soluble compound to fluorescent oil-soluble compound. The gist of the method:
(§1)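 Porcine pancreatic trypsin (type IX), porcine pancreatic kallikrein, bovine spleen cathepsin B and porcine pancreatic elastase, each enzyme added to 12 µM substrate solution over mineral oil, shaken at 37 °C. Buffers: trypsin 10 mM Tris-HCl pH 7.8; kallikrein 50 mM Tris pH 9.0; cathepsin B 100 mM potassium phosphate pH 6.0; elastase 10 mM Tris-HCl pH 7.5. Released fluorophore in the oil is diluted with n-heptane and quantified at 424 nm against oil absorbance at 272 nm.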

Data set [2] can be described thus: Ratio of proteolysis rate constant (Kcat) to that of proteolysis constant (Km) was determined. The gist of the method: as §1
The subject of data set [3] is CN(C(=O)[C@@H](CCCCC(=N)N)NC(=O)[C@H](CCCCC(=N)N)NC(=O)OCc1ccccc1)c1ccc(C#C/C=C/c2ccc([N+](=O)[O-])c(O)c2)cc1. The experiment in a line: Proteolysis constant (Km), when mixed with Cathepsin B enzyme for the conversion of water-soluble compound to fluorescent oil-soluble compound. The gist of the method: as §1
Data set [4] addresses T2, Neutrophil elastase (Homo sapiens) (UniProt P08246).
T2 sequence (whole entry): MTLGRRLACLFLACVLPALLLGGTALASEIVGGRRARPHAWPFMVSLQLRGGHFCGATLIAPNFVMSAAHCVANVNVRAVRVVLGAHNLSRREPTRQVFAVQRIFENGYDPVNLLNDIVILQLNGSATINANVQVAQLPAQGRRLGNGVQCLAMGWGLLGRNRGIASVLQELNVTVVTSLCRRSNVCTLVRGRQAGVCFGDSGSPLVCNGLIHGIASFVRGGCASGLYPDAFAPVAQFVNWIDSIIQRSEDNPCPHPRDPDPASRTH
The experiment in a line: Proteolysis rate constant (Kcat), when mixed with human leukocyte elastase (HLE)enzyme for the conversion of water-soluble compound to fluorescent oil-soluble compound. The gist of the method: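 Human leukocyte elastase (1 unit = 1.2 µg; releases 1 µmol/min p-nitrophenol from N-t-BOC-L-alanine-p-nitrophenyl ester, pH 6.5, 37 °C) in 50 mM NaOAc, 100 mM NaCl, 8 mM NaN3 pH 6.0. Enzyme mixed with 12 µM substrate in buffer under a trace mineral-oil layer, shaken at 37 °C. Released fluorophore extracted into oil, diluted with n-heptane, quantified by absorbance at 424 nm against oil at 272 nm.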

Compound `COCCOCCOCCOCCOC(=O)N[C@@H](C)C(=O)N[C@H](C)C(=O)N(C)c1ccc(C#C/C=C/c2ccc([N+](=O)[O-])c(O)c2)cc1` displayed a k cat in data set [1] of 145 s⁻¹. The k cat/Km in data set [2] was 446000 M⁻¹ s⁻¹. One may read the Km as the substrate concentration at which the rate is half of its maximum. Cathepsin B (Bos taurus), P07688: the Michaelis-Menten constant (Km) in data set [3] came to 129 µM. For `CC(C)C[C@H](NC(=O)[C@H](N)Cc1ccc(O)cc1)C(=O)N[C@@H](C(=O)N(C)c1ccc(C#C/C=C/c2ccc([N+](=O)[O-])c(O)c2)cc1)C(C)C`, the k cat/Km in data set [2] came to 225000 M⁻¹ s⁻¹. The compound further had a k cat in data set [4] of 3.6 s⁻¹.
